Measurements as given in ChEMBL document CHEMBL1156597, “Structure-activity relationship of kahalalide F synthetic analogues” (J Med Chem, 2008).

Tests used:
[1] = Cytotoxicity against human IGROV-ET cells after 48 hrs by SRB assay; type: functional; conditions: for CC50: read-out: LC50 (the source's name)
Procedure, shortened: (§1)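 Cells grown in RPMI 1640 with 10% FBS and penicillin/streptomycin at 37 °C and 5% CO₂, trypsinized, then seeded at 5 × 10³/well. After 18 h drug-free attachment, samples in DMSO/EtOH/PBS (0.5:0.5:99) were added for 48 h continuous exposure. Cells were fixed with cold TCA (1 h, 4 °C) and stained with SRB (10 min). Tris-solubilized stain read at 490 nm. Triplicate wells, mean ± SD; GI₅₀ derived.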

SK-MEL-28 = experiment: Cytotoxicity against human SK-MEL-28 cells after 48 hrs by SRB assay; type: functional, cell-based; conditions: Homo sapiens, SK-MEL-28, 48 h; for GI50: read-out: GI50; for CC50: read-out: LC50 (the source's name); procedure, shortened: as §1
HT-29 = experiment: Cytotoxicity against human HT29 cells after 48 hrs by SRB assay; type: functional, cell-based; conditions: Homo sapiens, HT-29, 48 h; for CC50: read-out: LC50 (the source's name); procedure, shortened: as §1
K562 = experiment: Cytotoxicity against human K562 cells after 48 hrs by SRB assay; type: functional; conditions: K562, 48 h, read-out: LC50 (the source's name); procedure, shortened: as §1
PANC-1 = experiment: Cytotoxicity against human PANC1 cells after 48 hrs by SRB assay; type: functional; conditions: PANC-1, 48 h; for CC50: read-out: LC50 (the source's name); procedure, shortened: as §1
[2] = Cytotoxicity against human IGROV cells after 48 hrs by SRB assay; type: functional; conditions: for CC50: read-out: LC50 (the source's name); procedure, shortened: as §1
LoVo [3] = experiment: Cytotoxicity against human LoVo cells after 48 hrs by SRB assay; type: functional; conditions: for CC50: read-out: LC50 (the source's name)
HeLa = experiment: Cytotoxicity against human HeLa cells after 48 hrs by SRB assay; type: functional; conditions: for CC50: read-out: LC50 (the source's name); procedure, shortened: as §1
[4] = Cytotoxicity against human HeLa-APL cells after 48 hrs by SRB assay; type: functional; procedure, shortened: as §1
DU-145 = experiment: Cytotoxicity against human DU145 cells after 48 hrs by SRB assay; type: functional, cell-based; conditions: Homo sapiens, DU-145, 48 h; for CC50: read-out: LC50 (the source's name); procedure, shortened: as §1
LoVo [5] = experiment: Cytotoxicity against human doxorubicin resistant LoVo cells after 48 hrs by SRB assay; type: functional; conditions: for CC50: read-out: LC50 (the source's name); procedure, shortened: as §1
A549 = experiment: Cytotoxicity against human A549 cells after 48 hrs by SRB assay; type: functional, cell-based; conditions: Homo sapiens, A549, 48 h; for GI50: read-out: GI50; procedure, shortened: as §1
SK-BR-3 = experiment: Cytotoxicity against human SKBR3 cells after 48 hrs by SRB assay; type: functional; conditions: SK-BR-3, 48 h; procedure, shortened: as §1

C/C=C1\NC(=O)[C@H](Cc2ccccc2)NC(=O)[C@@H](C(C)C)NC(=O)[C@@H]([C@H](C)CC)NC(=O)[C@H](NC(=O)[C@H](NC(=O)[C@H](CCCN)NC(=O)[C@H]2CCCN2C(=O)[C@H](NC(=O)[C@@H](NC(=O)[C@@H](NC(=O)[C@@H](C)NC(=O)CCCC(C)C)[C@@H](C)O)C(C)C)C(C)C)[C@H](C)CC)[C@H](C)OC(=O)[C@H](C(C)C)NC1=O
CC50 [1]: 0.714 µM | TGI (SK-MEL-28): 1.7 µM | GI50 (SK-MEL-28): 1.99 µM | CC50 (SK-MEL-28): 1.47 µM | GI50 (HT-29): 3.03 µM | TGI (HT-29): 3.18 µM | CC50 (HT-29): 3.34 µM | CC50 (K562): 3.31 µM | GI50 (PANC-1): 1.66 µM | TGI (PANC-1): 1.9 µM | CC50 (PANC-1): 2.18 µM | CC50 [2]: 0.828 µM | GI50 (LoVo [3]): 1.98 µM | TGI (LoVo [3]): 2.26 µM | CC50 (LoVo [3]): 2.22 µM | GI50 (HeLa): 1.03 µM | TGI (HeLa): 0.998 µM | CC50 (HeLa): 0.963 µM | GI50 [4]: 1.68 µM | LC50 (concentration giving 50% net cell kill) [4]: 1.18 µM | TGI [4]: 1.42 µM | TGI (DU-145): 1.48 µM | GI50 (DU-145; read-out: GI50): 1.81 µM | CC50 (DU-145): 1.2 µM | GI50 (LoVo [5]): 0.8 µM | TGI (LoVo [5]): 1.27 µM | CC50 (LoVo [5]): 1.85 µM | LC50 (A549): 1.4 µM | TGI (A549): 1.43 µM | GI50 (A549): 1.46 µM

C/C=C1\NC(=O)[C@H](Cc2ccccc2)NC(=O)[C@@H](C(C)C)NC(=O)[C@@H]([C@H](C)CC)NC(=O)[C@H](NC(=O)[C@H](NC(=O)[C@H](CCCNC(=O)c2cc(F)c(F)c(F)c2F)NC(=O)[C@H]2CCCN2C(=O)[C@H](NC(=O)[C@@H](NC(=O)[C@@H](NC(=O)[C@H](NC(=O)CCCC(C)C)C(C)C)[C@@H](C)O)C(C)C)C(C)C)[C@H](C)CC)[C@H](C)OC(=O)[C@H](C(C)C)NC1=O
GI50 [1]: 0.357 µM | GI50 ([1]; read-out: GI50): 0.332 µM | CC50 [1]: 0.441 µM | TGI (SK-MEL-28): 1.06 µM | GI50 (SK-MEL-28): 0.984 µM | CC50 (SK-MEL-28): 1.06 µM | GI50 (HT-29): 0.116 µM | TGI (HT-29): 0.0951 µM | CC50 (HT-29): 0.202 µM | CC50 (K562): 0.172 µM | GI50 (PANC-1): 1.58 µM | TGI (PANC-1): 1.58 µM | CC50 (PANC-1): 1.58 µM | GI50 [2]: 0.217 µM | GI50 ([2]; read-out: GI50): 0.182 µM | CC50 [2]: 0.274 µM | GI50 (LoVo [3]): 0.0842 µM | TGI (LoVo [3]): 0.0938 µM | CC50 (LoVo [3]): 0.104 µM | GI50 (HeLa): 0.288 µM | TGI (HeLa): 0.685 µM | CC50 (HeLa): 0.861 µM | GI50 [4]: 0.493 µM | LC50 (concentration giving 50% net cell kill) [4]: 0.869 µM | TGI [4]: 0.595 µM | GI50 (DU-145): 0.831 µM | GI50 (DU-145; read-out: GI50): 0.726 µM | CC50 (DU-145): 0.831 µM | CC50 (LoVo [5]): 0.0878 µM | LC50 (A549): 1.04 µM | TGI (A549): 1.04 µM | GI50 (A549): 1.04 µM

C/C=C1\NC(=O)[C@H](Cc2ccccc2)NC(=O)[C@@H](C(C)C)NC(=O)[C@@H]([C@H](C)CC)NC(=O)[C@H](NC(=O)[C@H](NC(=O)[C@H](CCCN)NC(=O)[C@H]2CCCN2C(=O)[C@H](NC(=O)[C@@H](NC(=O)[C@@H](NC(=O)[C@H](NC(=O)CC(C)C)C(C)C)[C@@H](C)O)C(C)C)C(C)C)[C@H](C)CC)[C@H](C)OC(=O)[C@H](C(C)C)NC1=O
CC50 [1]: 0.708 µM | TGI (SK-MEL-28): 1.62 µM | GI50 (SK-MEL-28): 1.98 µM | CC50 (SK-MEL-28): 1.33 µM | GI50 (HT-29): 2.98 µM | TGI (HT-29): 3.06 µM | CC50 (HT-29): 3.14 µM | CC50 (K562): 3.81 µM | CC50 (PANC-1): 2.88 µM | CC50 [2]: 0.848 µM | GI50 (LoVo [3]): 1.63 µM | TGI (LoVo [3]): 1.99 µM | CC50 (LoVo [3]): 2.42 µM | GI50 (HeLa): 2.09 µM | TGI (HeLa): 2.09 µM | CC50 (HeLa): 1.63 µM | GI50 [4]: 2.33 µM | LC50 (concentration giving 50% net cell kill) [4]: 1.69 µM | TGI [4]: 2 µM | TGI (DU-145): 1.86 µM | GI50 (DU-145; read-out: GI50): 2.07 µM | CC50 (DU-145): 1.66 µM | GI50 (LoVo [5]): 0.882 µM | TGI (LoVo [5]): 1.39 µM | CC50 (LoVo [5]): 1.88 µM | LC50 (A549): 1.71 µM | TGI (A549): 1.7 µM | GI50 (A549): 1.68 µM

C/C=C1\NC(=O)[C@H](Cc2ccccc2)NC(=O)[C@@H](C(C)C)NC(=O)[C@@H]([C@H](C)CC)NC(=O)[C@H](NC(=O)[C@H](NC(=O)[C@H](CCCN)NC(=O)[C@H]2CCCN2C(=O)[C@H](NC(=O)[C@@H](NC(=O)[C@@H](NC(=O)[C@@H](CCC(=O)O)NC(=O)CCCC(C)C)[C@@H](C)O)C(C)C)C(C)C)[C@H](C)CC)[C@H](C)OC(=O)[C@H](C(C)C)NC1=O
GI50 [1]: 0.969 µM | GI50 ([1]; read-out: GI50): 1.31 µM | CC50 [1]: 0.705 µM | TGI (SK-MEL-28): 3.75 µM | GI50 (SK-MEL-28): 3.73 µM | CC50 (SK-MEL-28): 1.95 µM | GI50 (HT-29): 2.91 µM | TGI (HT-29): 2.96 µM | CC50 (HT-29): 3.01 µM | CC50 (K562): 3.04 µM | GI50 (PANC-1): 5.31 µM | TGI (PANC-1): 4.88 µM | CC50 (PANC-1): 2.77 µM | CC50 [2]: 0.844 µM | GI50 (LoVo [3]): 1.95 µM | TGI (LoVo [3]): 2.2 µM | CC50 (LoVo [3]): 2.49 µM | GI50 (HeLa): 2.94 µM | TGI (HeLa): 2.72 µM | CC50 (HeLa): 1.57 µM | GI50 [4]: 2.91 µM | LC50 (concentration giving 50% net cell kill) [4]: 1.8 µM | TGI [4]: 3.57 µM | TGI (DU-145): 3.01 µM | GI50 (DU-145; read-out: GI50): 2.84 µM | CC50 (DU-145): 1.66 µM | GI50 (LoVo [5]): 2.03 µM | TGI (LoVo [5]): 2.22 µM | CC50 (LoVo [5]): 2.43 µM | LC50 (A549): 1.8 µM | TGI (A549): 2.96 µM | GI50 (A549): 3.25 µM

C/C=C1\NC(=O)[C@H](Cc2ccccc2)NC(=O)[C@@H](C(C)C)NC(=O)[C@@H]([C@H](C)CC)NC(=O)[C@H](NC(=O)[C@H](NC(=O)[C@H](CCCN)NC(=O)[C@H]2CCCN2C(=O)[C@H](NC(=O)[C@@H](NC(=O)[C@@H](NC(=O)[C@H](N)C(C)C)[C@@H](C)O)C(C)C)C(C)C)[C@H](C)CC)[C@H](C)OC(=O)[C@H](C(C)C)NC1=O
TGI [1]: 3.1 µM | GI50 ([1]; read-out: GI50): 4.01 µM | CC50 [1]: 1.26 µM | CC50 (SK-MEL-28): 4.14 µM | CC50 (HT-29): 5.68 µM | CC50 (K562): 4.61 µM | GI50 (PANC-1): 5.49 µM | TGI (PANC-1): 5.39 µM | CC50 (PANC-1): 3.06 µM | CC50 [2]: 1.5 µM | GI50 (LoVo [3]): 9.46 µM | TGI (LoVo [3]): 9.36 µM | CC50 (LoVo [3]): 5.45 µM | CC50 (HeLa): 1.74 µM | LC50 (concentration giving 50% net cell kill) [4]: 1.99 µM | CC50 (DU-145): 1.84 µM | CC50 (LoVo [5]): 5.47 µM | LC50 (A549): 1.98 µM

CC[C@@H](C)[C@@H](NC(=O)[C@H](CCCN)NC(=O)[C@H]1CCCN1C(=O)[C@H](NC(=O)[C@@H](NC(=O)[C@@H](NC(=O)[C@H](NC(=O)CCCC(C)C)C(C)C)[C@@H](C)O)C(C)C)C(C)C)C(=O)N[C@H]1C(=O)N[C@H]([C@H](C)CC)C(=O)N[C@H](C(C)C)C(=O)N[C@@H](Cc2ccccc2)C(=O)N[C@H]([C@H](C)O)C(=O)N[C@@H](C(C)C)C(=O)O[C@H]1C
CC50 [1]: 1.03 µM | CC50 (SK-MEL-28): 2.54 µM | GI50 (HT-29): 11.8 µM | TGI (HT-29): 10.4 µM | CC50 (HT-29): 5.37 µM | GI50 (PANC-1): 4.88 µM | TGI (PANC-1): 4.58 µM | CC50 (PANC-1): 2.21 µM | TGI (SK-BR-3): 6.69 µM | GI50 (SK-BR-3; read-out: GI50): 6.15 µM | CC50 (SK-BR-3; read-out: LC50 (the source's name)): 1.88 µM | CC50 [2]: 0.941 µM | GI50 (LoVo [3]): 3.44 µM | TGI (LoVo [3]): 4.23 µM | CC50 (LoVo [3]): 4.42 µM | CC50 (HeLa): 1.49 µM | LC50 (concentration giving 50% net cell kill) [4]: 1.2 µM | CC50 (DU-145): 1.5 µM | LC50 (A549): 1.15 µM
